The source made the active and inactive calls.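 How the source made its calls, unless noted: active means viability at or under a set limit in both replicates, limit being median viability minus 3 SD (cut at about 48% in these data, passing the limit was not always enough); inconclusive means at or under the limit in just one replicate; inactive means at or above the limit in both replicates.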

Assay [1] in a line: Her2 expression decrease, cell viability multiplex – SKBR3 breast tumor cells, AlphaScreen, ATP viability, primary screen (AID 461;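 active means Her2 level under about 52% in both replicate screens, with viability over 70% of control, limit read from the data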;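 on Her2 level: lower value means less Her2 protein in the cells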;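 on viability: percent of carrier control wells set as 100% viability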). The note with it: SKBR3 Her2 protein level, 18-24 h, measured here: SKBR3 viability, ATP luminescence, at 10 µM.
The target of assay [2] is Receptor tyrosine-protein kinase erbB-2 (Homo sapiens) (UniProt P04626). The assay is described as above. The conditions noted are these: 18-24 h, at 10 µM, stronger effect = lower value.
Receptor tyrosine-protein kinase erbB-2 (Homo sapiens), sequence (P04626 whole entry, looked up): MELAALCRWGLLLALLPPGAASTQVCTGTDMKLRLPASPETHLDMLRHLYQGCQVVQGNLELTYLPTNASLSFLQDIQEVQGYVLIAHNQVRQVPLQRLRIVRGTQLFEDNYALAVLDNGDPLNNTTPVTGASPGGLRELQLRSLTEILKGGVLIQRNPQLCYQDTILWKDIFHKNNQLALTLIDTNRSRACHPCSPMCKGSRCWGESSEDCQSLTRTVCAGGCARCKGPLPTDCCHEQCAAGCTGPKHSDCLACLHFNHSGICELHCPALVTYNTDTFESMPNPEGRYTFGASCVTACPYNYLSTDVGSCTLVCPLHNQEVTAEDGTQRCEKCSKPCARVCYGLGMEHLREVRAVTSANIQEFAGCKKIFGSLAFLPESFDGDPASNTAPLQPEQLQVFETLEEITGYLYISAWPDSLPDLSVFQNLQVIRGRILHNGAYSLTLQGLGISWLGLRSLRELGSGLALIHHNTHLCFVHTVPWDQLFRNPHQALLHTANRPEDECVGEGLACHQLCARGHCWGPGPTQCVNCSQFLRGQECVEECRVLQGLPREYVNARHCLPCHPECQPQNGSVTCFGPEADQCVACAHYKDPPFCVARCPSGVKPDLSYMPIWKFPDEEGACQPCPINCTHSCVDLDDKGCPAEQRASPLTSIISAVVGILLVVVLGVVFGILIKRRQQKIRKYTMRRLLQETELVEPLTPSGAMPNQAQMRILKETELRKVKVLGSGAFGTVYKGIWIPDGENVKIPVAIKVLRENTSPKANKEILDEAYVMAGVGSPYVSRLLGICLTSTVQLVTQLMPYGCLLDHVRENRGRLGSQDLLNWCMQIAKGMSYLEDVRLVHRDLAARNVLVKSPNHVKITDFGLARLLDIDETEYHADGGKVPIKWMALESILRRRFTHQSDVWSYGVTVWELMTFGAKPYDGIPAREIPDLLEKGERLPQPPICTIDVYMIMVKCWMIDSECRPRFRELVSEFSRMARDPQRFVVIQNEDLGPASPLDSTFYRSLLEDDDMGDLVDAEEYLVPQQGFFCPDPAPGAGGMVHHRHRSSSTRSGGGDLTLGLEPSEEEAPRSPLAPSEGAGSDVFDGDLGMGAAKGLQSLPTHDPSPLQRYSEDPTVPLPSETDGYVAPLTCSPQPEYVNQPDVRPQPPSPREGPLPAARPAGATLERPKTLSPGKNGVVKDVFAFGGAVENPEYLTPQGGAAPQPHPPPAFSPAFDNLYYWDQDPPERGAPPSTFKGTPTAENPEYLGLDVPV
Assay [3] is described as follows: reduced viability of SK-BR-3 breast cancer cells – cell-based, 24 h, human, pilot screen (AID 572;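 active means viability at or below 10% of carrier control in both of two separate runs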;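 further: compound exposure lasted between 18 and 24 h rather than exactly 24 h; 100% = carrier-treated control wells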). The conditions noted are these: SK-BR-3 viability, CellTiter-Glo luminescence, at 10 µM, stronger effect = lower value. (In ATP-based viability assays light output follows the ATP content of the culture.)
A short description of assay [4]: HUVEC growth inhibition – cell-based, human, primary screen (AID 575;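 active means viability at or below 30% in both replicate assays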;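 further: 100% = median of untreated cell wells with 0.1% DMSO on each plate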). The note with it: HUVEC proliferation, CellTiter-Glo luminescence, 72 h; at 10 µM; stronger effect = lower value. A digest of the protocol: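 Assay system: Primary human umbilical vein endothelial cells | Quantity: 1250 cells per well | Medium: Supplemented EBM, 2% fetal bovine serum | Detection: CellTiter-Glo luminescence measuring cellular ATP | Read-out: % viability vs DMSO wells | Plate: Collagen-coated 384-well format | Times: 72 h exposure, 37 °C, 5% CO2, 30 min RT equilibration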

A short description of assay [5]: H69AR cell proliferation blockers – human, duplicate replicates, primary screen (AID 580).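 Further: 100% = mean luminescence of untreated wells and 0% = no signal.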 The conditions noted are these: H69AR lung tumor cells viability, ATP luminescence, 72 h; at 10 µM; stronger effect = lower value.
A short description of assay [6]: MRP1 drug-resistance reversers in H69AR cells – cell-based, doxorubicin co-treatment, pilot screen (AID 601;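 active means viability loss from added drug above about 55%, and viability with drug at most 40%, in both replicates, limit read from the data, passing the limit was not always enough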). The conditions noted are these: CellTiter-Glo, 72 h, at 10 µM; for differential viability (reversal): stronger effect = higher value.
Assay [7] is described as follows: yeast transport mutant growth inhibition pilot in 384-well plates, post-Golgi transport modulator project (AID 636; in the data active means inhibition above about 31%). The conditions noted are these: absorbance 615 nm, about 18 h, stronger effect = higher value.
Assay [8] in a line: growth suppression of yeast trafficking mutant, preliminary HTS, modulators of trafficking downstream of Golgi apparatus project, 1536-format plate, OD 615 nm (AID 637; in the data active means inhibition above about 30%). The note with it: yeast transport mutant growth, absorbance 615 nm, 18 h; stronger effect = higher value.
Where [9] appears, read: H69AR cells + 2 uM doxorubicin, measured here: viability with 2 uM doxorubicin, stronger effect = lower value.
Setting [10] is: H69AR cells, compound alone cytotoxicity.

Turning to `CSCC[C@@H](Nc1nc(-c2ccccc2)nc2c1oc1ccccc12)C(=O)O`, the viability (usually a read-out of living cells in per cent, often relative to untreated cells) is 91% in assay [1]; 91% (inactive) in assay [3]; 84.2% (inactive) in assay [4]; 93.8% (inactive) in assay [5]; 95.1% in assay [6] (setting [9]); 93.8% in assay [6] (setting [10]). Also, the Her2 level in assay [2] was 75% (inactive). Moreover, the differential viability (reversal) in assay [6] (H69AR cells + 2 uM doxorubicin) was -1.28% (inactive). Moreover, the inhibition (commonly the change of the read-out against control, counted positive when it falls) in assay [7] is -7.43% (inactive); in assay [8], -0.82% (inactive).
Consider `Cc1ccccc1NC(=O)C1CC(=O)N(c2ccccc2F)C1` (stereo not given), for which the viability in assay [1] was 91.5%; in assay [3], 91.5% (inactive); in assay [4], 102% (inactive); in assay [5] it was 100% (inactive); in assay [6] (setting [9]) it was 82.1%; in assay [6] (setting [10]), 100%. In addition, the Her2 level in assay [2] is 81% (inactive). Moreover, the differential viability (reversal) in assay [6] (H69AR cells + 2 uM doxorubicin) was 18.3% (inactive). In addition, the inhibition in assay [7] was -8.65% (inactive); in assay [8] it was 6.89% (inactive).
With `COc1ccc(-n2ncc3c(NCc4ccccn4)ncnc32)cc1`, the viability is 98.5% in assay [1]; 98.5% (inactive) in assay [3]; 102% (inactive) in assay [4]; 90.5% (inactive) in assay [5]; 87% in assay [6] (setting [9]); 90.5% in assay [6] (setting [10]). In assay [2], the Her2 level was 97.5% (inactive). Moreover, the differential viability (reversal) in assay [6] (H69AR cells + 2 uM doxorubicin) is 3.51% (inactive). For the same compound, the values for the inhibition in assay [7] and in assay [8] were -1.97% (inactive) and 4.19% (inactive), respectively.
`CN(C)c1ccc(NC(=O)CSCc2nc3c(nnn3Cc3ccc(F)cc3)c(=O)[nH]2)cc1`: the viability was 89.5% in assay [1]; 89.5% (inactive) in assay [3]; 110% (inactive) in assay [4]; 94% (inactive) in assay [5]; 89.7% in assay [6] (setting [9]); 94% in assay [6] (setting [10]). Also, the Her2 level in assay [2] was 83.5% (inactive). Also, the differential viability (reversal) in assay [6] (H69AR cells + 2 uM doxorubicin) was 4.32% (inactive). Besides, the inhibition in assay [7] was -6.49% (inactive); in assay [8] it was 0% (inactive).
With `CC(NC(=O)c1ccccc1NC(=O)c1ccco1)C(=O)O` (stereo not given), the viability was 106% in assay [1]; 106% (inactive) in assay [3]; 89% (inactive) in assay [4]; 86.7% (inactive) in assay [5]; 84.7% in assay [6] (setting [9]); 86.7% in assay [6] (setting [10]). In assay [2], the Her2 level was 68% (inactive). Besides, the differential viability (reversal) in assay [6] (H69AR cells + 2 uM doxorubicin) was 2.01% (inactive). Further, the figures for the inhibition in assay [7] and in assay [8] were -2.63% (inactive) and 2.1% (inactive), respectively.
Consider `CC1CN(Cc2nc3c(c(=O)[nH]c(=O)n3C)n2CC(N)=O)CC(C)O1` (stereo not given), for which the viability in assay [1] is 99.5%; in assay [3] it was 99.5% (inactive); in assay [4], 88.6% (inactive); in assay [5], 102% (inactive); in assay [6] (setting [9]), 92.4%; in assay [6] (setting [10]), 102%. Also, the Her2 level in assay [2] is 97.5% (inactive). Besides, the differential viability (reversal) in assay [6] (H69AR cells + 2 uM doxorubicin) was 9.96% (inactive). Further, the inhibition in assay [7] was 0.51% (inactive); in assay [8] it was 0.67% (inactive).
As for `COCCN1C(=O)C(=O)/C(=C(/O)c2cccc(S(=O)(=O)N(C)C)c2)C12C(=O)N(C)c1ccccc12` (stereo not given), the viability is 110% in assay [1]; 110% (inactive) in assay [3]; 110% (inactive) in assay [4]; 99.5% (inactive) in assay [5]; 95.9% in assay [6] (setting [9]); 99.5% in assay [6] (setting [10]). Besides, the Her2 level in assay [2] was 91.5% (inactive). For the same compound, the differential viability (reversal) in assay [6] (H69AR cells + 2 uM doxorubicin) is 3.6% (inactive). Besides, the figures for the inhibition in assay [7] and in assay [8] were -7.76% (inactive) and -2.38% (inactive), respectively.
Regarding `O=C(c1ccc2c(c1)OCCO2)C1CCN(C(=O)c2ccc(F)cc2)CC1`, the viability was 102% in assay [1]; 102% (inactive) in assay [3]; 93.7% (inactive) in assay [4]; 83.8% (inactive) in assay [5]; 99.9% in assay [6] (setting [9]); 83.8% in assay [6] (setting [10]). In addition, the Her2 level in assay [2] is 111% (inactive). In assay [6] (H69AR cells + 2 uM doxorubicin), the differential viability (reversal) is -16.2% (inactive). Further, the inhibition in assay [7] is -6.35% (inactive); in assay [8] it was -3.11% (inactive).
On to `CCOC(=O)c1cc2sccc2n1Cc1ccccc1`, for which the viability in assay [1] was 100%; in assay [3], 100% (inactive); in assay [4], 97.9% (inactive); in assay [5] it was 96% (inactive); in assay [6] (setting [9]), 80.7%; in assay [6] (setting [10]), 96%. Further, the Her2 level in assay [2] is 116% (inactive). The differential viability (reversal) in assay [6] (H69AR cells + 2 uM doxorubicin) is 15.4% (inactive). Also, the inhibition in assay [7] is -2.8% (inactive); in assay [8], 1.8% (inactive).
Take `COCCn1c(NCc2ccc(C)cc2)nc2c1c(=O)[nH]c(=O)n2C`: the viability was 108% in assay [1]; 108% (inactive) in assay [3]; 87.2% (inactive) in assay [4]; 107% (inactive) in assay [5]; 99.5% in assay [6] (setting [9]); 107% in assay [6] (setting [10]). In assay [2], the Her2 level was 87.5% (inactive). For the same compound, in assay [6] (H69AR cells + 2 uM doxorubicin), the differential viability (reversal) is 7.44% (inactive). Moreover, the values for the inhibition in assay [7] and in assay [8] were -2.27% (inactive) and -1.29% (inactive), respectively.
With `CCOc1ccc(NCc2nnc(SCC(=O)Nc3cc(C)on3)n2-c2ccccc2OC)cc1`, the viability in assay [1] was 106%; in assay [3] it was 106% (inactive); in assay [4], 41.7% (inactive); in assay [5] it was 13.1% (active); in assay [6] (setting [9]) it was 32.1%; in assay [6] (setting [10]), 13.1%. Besides, the Her2 level in assay [2] is 79% (inactive). For the same compound, in assay [6] (H69AR cells + 2 uM doxorubicin), the differential viability (reversal) is -19% (inactive). For the same compound, the inhibition in assay [7] was -4.8% (inactive); in assay [8], 2.86% (inactive).
`Clc1cccc(Nc2c3c(nc4ncnn24)CCC3)c1`: the viability in assay [1] was 94.5%; in assay [3], 94.5% (inactive); in assay [4], 93% (inactive); in assay [5] it was 83.8% (inactive); in assay [6] (setting [9]) it was 89.2%; in assay [6] (setting [10]), 83.8%. The Her2 level in assay [2] is 82.5% (inactive). The differential viability (reversal) in assay [6] (H69AR cells + 2 uM doxorubicin) is -5.48% (inactive). For the same compound, the figures for the inhibition in assay [7] and in assay [8] were 1.82% (inactive) and 9.84% (inactive), respectively.
For `CC(C)=CC(=O)Nc1ccc(Br)cc1`, the viability in assay [1] was 77.5%; in assay [3], 77.5% (inactive); in assay [4], 107% (inactive); in assay [5], 98.2% (inactive); in assay [6] (setting [9]), 91.5%; in assay [6] (setting [10]), 98.2%. For the same compound, in assay [2], the Her2 level was 104% (inactive). In assay [6] (H69AR cells + 2 uM doxorubicin), the differential viability (reversal) was 6.66% (inactive). The results for the inhibition in assay [7] and in assay [8] were 1.45% (inactive) and -9.35% (inactive), respectively.
Take `Cn1c(SC/C=C/c2ccccc2)nnc1-c1cnccn1`: the viability in assay [1] was 80.5%; in assay [3] it was 80.5% (inactive); in assay [4], 114% (inactive); in assay [5] it was 94.3% (inactive); in assay [6] (setting [9]), 84%; in assay [6] (setting [10]), 94.3%. Also, the Her2 level in assay [2] was 102% (inactive). For the same compound, in assay [6] (H69AR cells + 2 uM doxorubicin), the differential viability (reversal) is 10.3% (inactive). The inhibition in assay [7] is 2.27% (inactive); in assay [8], -5.48% (inactive).
For the compound `O=C(NCc1ccco1)C1CCN(C(=O)c2cc3sccc3n2Cc2ccc(F)cc2)CC1`, the viability in assay [1] is 94.5%; in assay [3] it was 94.5% (inactive); in assay [4], 56.1% (inactive); in assay [5] it was 67.1% (inactive); in assay [6] (setting [9]) it was 73.7%; in assay [6] (setting [10]), 67.1%. The Her2 level in assay [2] is 62.5% (inactive). For the same compound, in assay [6] (H69AR cells + 2 uM doxorubicin), the differential viability (reversal) is -6.56% (inactive). Moreover, the figures for the inhibition in assay [7] and in assay [8] were -5.87% (inactive) and 5.74% (inactive), respectively.
As for `CCCOC(=O)c1ccc(-c2c(C)noc2-c2ccc(OC)cc2O)o1`, the viability in assay [1] is 98%; in assay [3], 98% (inactive); in assay [4] it was 46.3% (inactive); in assay [5] it was 75.8% (inactive); in assay [6] (setting [9]), 86%; in assay [6] (setting [10]), 75.8%. Further, in assay [2], the Her2 level was 74.5% (inactive). In assay [6] (H69AR cells + 2 uM doxorubicin), the differential viability (reversal) is -10.3% (inactive). Further, the inhibition is -4.81% (inactive) in assay [7] and -9.33% (inactive) in assay [8].
